Reference: publication PMC3806060 (Journal of medicinal chemistry, 2013)
Entries after “also recorded” stand apart in the source; their conditions may differ. Where two headings read alike, the source gives them in different places.

Key:
[1] = molecular target: T1, Bcl-2 (Homo sapiens, UniProt P10415); settings: read-out: Ki, binding to Bcl-2; cited from earlier work
[2] = test system: animal model of human cancer; settings: cited from earlier work
[3] = molecular target: T2, Bcl-xL (Homo sapiens, UniProt Q07817); settings: read-out: Ki, binding to Bcl-xL; cited from earlier work
[4] = cited from earlier work
[5] = molecular target: T1, Bcl-2; test: FP based competitive binding assay, Bcl-2; settings: versus 8
[6] = test system: H146 small-cell lung cancer cell line; test: Cell growth inhibition assay; format: cell-based, Human
[7] = molecular target: T2, Bcl-xL; test: FP based competitive binding assay, Bcl-xL; settings: versus 8
In short: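 Competitive fluorescence-polarization assay for Bcl-xL: pre-incubated Bcl-xL (10 nM) and fluorescent probe (2 nM) with serial dilutions of test compound, room temperature, 2 h, gentle shaking. Millipolarization plotted against total compound concentration. IC50 obtained by nonlinear regression; Ki calculated from IC50.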

[8] = test system: H146 xenograft tumors; test: Western blot of H146 xenograft tumor tissue for cleavage of PARP and caspase-3; format: in vivo, SCID mice; settings: single dose 15 mg/kg i.v., 3 and 6 h time points
In short: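 SCID mice carried subcutaneous H146 xenografts (5 × 10^6 cells with Matrigel) of approximately 100 mm3. They received a single 15 mg/kg i.v. dose of test compound or vehicle. Tumors were harvested at 3, 6 or 24 h, and western blot measured total and cleaved PARP and caspase-3.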

[9] = test system: H146 small-cell lung cancer xenograft; test: Antitumor efficacy in the H146 xenograft tumor model; format: in vivo, SCID mice; settings: for Antitumor activity / Tumor regression: daily, 5 days a week for 2 weeks
In short: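 Subcutaneous dorsal xenografts in SCID mice: 5 × 10^6 H146 cells with Matrigel, one tumor per mouse. At 100–150 mm3 (mean 126 mm3), animals randomized into groups of 8. Vehicle or test compound given i.v. at 15 mg/kg, daily, 5 days/week for 2 weeks. Tumor size and body weight measured 3×/week during and 2×/week after dosing. Data are mean tumor volume ± SEM; two-way ANOVA and unpaired two-tailed t test, P < 0.05.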

[10] = molecular target: Mcl-1 (Homo sapiens, UniProt Q07820); test: FP based competitive binding assay, Mcl-1; settings: at concentrations as high as 2 μM
[11] = test system: small-cell lung cancer cell lines; format: cell-based, Human; settings: for IC50: Homo sapiens
In short: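 H146, H1963, H187 and H1417 small-cell lung cancer lines were maintained in RPMI-1640 with 10% FBS. Cells were exposed to various concentrations of test compound for 4 days. WST-8 was added for a further 1–2 h and absorbance read at 450 nm. IC50 was calculated against untreated cells, with at least three independent experiments per line.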

[12] = test system: H146 small-cell lung cancer xenograft; settings: 25 mg/kg, i.v., 5 days per week for 2 weeks; cited from earlier work

Mcl-1, sequence (Q07820 whole entry): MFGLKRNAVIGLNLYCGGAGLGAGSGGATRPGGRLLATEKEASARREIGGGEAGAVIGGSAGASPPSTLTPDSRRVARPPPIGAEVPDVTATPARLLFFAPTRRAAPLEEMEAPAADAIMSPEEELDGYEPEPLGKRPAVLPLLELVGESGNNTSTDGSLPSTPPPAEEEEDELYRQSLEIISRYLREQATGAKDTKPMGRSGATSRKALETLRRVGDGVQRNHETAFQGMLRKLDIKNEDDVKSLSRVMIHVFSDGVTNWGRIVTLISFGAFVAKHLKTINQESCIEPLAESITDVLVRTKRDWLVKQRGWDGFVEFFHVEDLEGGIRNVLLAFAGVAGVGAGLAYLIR
T1 sequence (P10415 whole entry): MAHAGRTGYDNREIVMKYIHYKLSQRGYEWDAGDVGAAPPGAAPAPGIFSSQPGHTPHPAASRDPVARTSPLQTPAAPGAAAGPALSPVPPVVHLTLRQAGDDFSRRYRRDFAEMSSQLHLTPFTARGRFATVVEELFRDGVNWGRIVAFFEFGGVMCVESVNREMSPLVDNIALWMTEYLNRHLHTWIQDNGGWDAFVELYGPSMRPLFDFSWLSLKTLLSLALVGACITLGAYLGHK
T2 sequence (Q07817 whole entry): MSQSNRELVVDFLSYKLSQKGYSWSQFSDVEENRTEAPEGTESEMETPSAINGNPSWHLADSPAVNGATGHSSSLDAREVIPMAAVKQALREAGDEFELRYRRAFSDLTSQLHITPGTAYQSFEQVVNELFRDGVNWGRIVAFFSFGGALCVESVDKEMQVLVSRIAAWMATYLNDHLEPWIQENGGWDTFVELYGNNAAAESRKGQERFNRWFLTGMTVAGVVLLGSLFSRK

CCn1c(C)c(C(=O)O)c(-c2cccc(N3CCN(c4ccc(NS(=O)(=O)c5ccc(N[C@H](CCN6CCC(O)CC6)CSc6ccccc6)c(S(=O)(=O)C(F)(F)F)c5)cc4)CC3)c2)c1-c1ccc(Cl)cc1 [Compound 6, BM-957]
Ki [1]: < 1 nM | Tumor regression [2]: achieved tumor regression | Ki [3]: < 1 nM

Cc1c(C(=O)O)c(-c2cccc(N3CCN(c4ccc(NS(=O)(=O)c5ccc(N[C@H](CCN(C)C)CSc6ccccc6)c([N+](=O)[O-])c5)cc4)CC3)c2)c(-c2ccc(Cl)cc2)n1C [Compound 4]
Ki [1]: < 1 nM | Chemical stability [4]: excellent chemical stability | Ki [3]: < 1 nM

Cc1c(C(N)=O)c(-c2cccc(N3CCN(c4ccc(NS(=O)(=O)c5ccc(N[C@H](CCN(C)C)CSc6ccccc6)c([N+](=O)[O-])c5)cc4)CC3)c2)c(-c2ccc(Cl)cc2)n1C [Compound 9, (R)-5-(4-Chlorophenyl)-4-(3-(4-(4-(4-(4-(dimethylamino)-1-(phenylthio)butan-2-ylamino)-3-nitrophenylsulfonamido)phenyl)piperazin-1-yl)phenyl)-1,2-dimethyl-1H-pyrrole-3-carboxamide]
Times less potent than compound 8 in binding to Bcl-2 [5]: 4 times | Times less potent than compound 8 in H146 cell growth inhibition ([6]; versus 8): 6 times | Times less potent than compound 8 in binding to Bcl-xL [7]: 2 times

CCn1c(C)c(C(=O)NS(C)(=O)=O)c(-c2cccc(N3CCN(c4ccc(NS(=O)(=O)c5ccc(N[C@H](CCN(C)C)CSc6ccccc6)c([N+](=O)[O-])c5)cc4)CC3)c2)c1-c1ccc(Cl)cc1 [Compound 31, (R)-5-(4-Chlorophenyl)-4-(3-(4-(4-(4-(4-(dimethylamino)-1-(phenylthio)butan-2-ylamino)-3-nitrophenylsulfonamido)phenyl)piperazin-1-yl)phenyl)-1-ethyl-2-methyl-N-(methylsulfonyl)-1H-pyrrole-3-carboxamide]
Cleavage of PARP and caspase-3 in H146 tumor tissue [8]: robust cleavage of PARP and caspase-3 | Antitumor activity ([9]; 15 mg/kg i.v.): strong antitumor activity | Tumor regression ([9]; 15 mg/kg i.v.): partial tumor regression | Binding to Mcl-1 [10]: no appreciable binding

Cc1c(C(=O)NS(C)(=O)=O)c(-c2cccc(N3CCN(c4ccc(NS(=O)(=O)c5ccc(N[C@H](CCN(C)C)CSc6ccccc6)c([N+](=O)[O-])c5)cc4)CC3)c2)c(-c2ccc(Cl)cc2)n1C(C)C [Compound 32, (R)-5-(4-Chlorophenyl)-4-(3-(4-(4-(4-(4-(dimethylamino)-1-(phenylthio)butan-2-ylamino)-3-nitrophenylsulfonamido)phenyl)piperazin-1-yl)phenyl)-1-isopropyl-2-methyl-N-(methylsulfonyl)-1H-pyrrole-3-carboxamide]
Cleavage of PARP and caspase-3 in H146 tumor tissue [8]: robust cleavage of PARP and caspase-3 | Antitumor activity ([9]; 15 mg/kg i.v.): strong antitumor activity | Tumor regression ([9]; 15 mg/kg i.v.): rapid, complete and durable tumor regression; also recorded: rapid, complete and persistent tumor regression | Weight loss ([9]; H146 xenograft efficacy study, 15 mg/kg i.v., during or after treatment): < 5% | Mice with measurable tumors, of 8 treated ([9]; day 62, 18 days after end of treatment, 15 mg/kg i.v.): none | Average tumor size ([9]; day 117, 8 mice, 130 mm^3 at start of treatment (day 33)): 47 mm^3 | Mice without measurable tumors ([9]; day 117, 74 days after end of treatment, 8 mice, 15 mg/kg i.v.): 50% | Binding to Mcl-1 [10]: no appreciable binding; also recorded: does not show any appreciable binding | IC50 ([11]; read-out: IC50, cancer cell growth inhibition): 1 to 2 nM | IC50 ([11]; read-out: IC50, cell growth inhibition): 1 to 2.3 nM | Times more potent than compound 1 in cell growth inhibition ([11]; versus 1, each of H1963, H187, H1417, based on IC50): > 50 times | Times more potent than compound 2 in cell growth inhibition ([11]; versus 2, each of H1963, H187, H1417, based on IC50): > 10 times

CCn1c(C)c(C(=O)O)c(-c2cccc(N3CCN(c4ccc(NS(=O)(=O)c5ccc(N[C@H](CCN(C)C)CSc6ccccc6)c([N+](=O)[O-])c5)cc4)CC3)c2)c1-c1ccc(Cl)cc1 [Compound 5]
Antitumor activity in H146 xenograft model [12]: failed to achieve long-lasting tumor regression | Ki [1]: < 1 nM | Times more potent than compound 4 in H146 cell growth inhibition ([6]; versus 4): 8 times | Chemical stability [4]: excellent chemical stability | Ki [3]: < 1 nM
